{"source": "paper PMC7810372", "about": "(Science Advances, 2021)", "key": {"[1]": {"system": "MDA231 BAX/BAK knockdown (siRNA) cells", "test": "Drug screen and low-throughput cell viability", "type": "cell-based, human", "details": "48 hr treatment, CellTiter-Glo % survival, BAX/BAK KD versus control"}, "[2]": {"molecular_target": "HDAC1 (Homo sapiens, UniProt Q13547)", "sequence (Q13547 whole entry)": "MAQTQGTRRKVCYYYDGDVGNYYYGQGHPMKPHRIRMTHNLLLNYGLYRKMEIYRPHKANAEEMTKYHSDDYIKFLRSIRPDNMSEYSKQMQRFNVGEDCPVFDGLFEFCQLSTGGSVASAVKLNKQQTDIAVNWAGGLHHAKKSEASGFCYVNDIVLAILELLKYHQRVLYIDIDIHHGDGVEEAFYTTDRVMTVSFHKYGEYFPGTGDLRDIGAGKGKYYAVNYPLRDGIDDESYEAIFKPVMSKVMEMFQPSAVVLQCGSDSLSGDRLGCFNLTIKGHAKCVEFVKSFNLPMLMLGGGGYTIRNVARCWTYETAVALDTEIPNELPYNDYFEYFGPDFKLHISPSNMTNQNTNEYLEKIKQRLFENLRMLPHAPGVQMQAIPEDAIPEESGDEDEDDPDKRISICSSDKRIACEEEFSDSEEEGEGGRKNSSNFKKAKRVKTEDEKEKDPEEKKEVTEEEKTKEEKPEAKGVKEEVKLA", "test": "HDAC inhibitory assay", "type": "biochemical"}, "[3]": {"molecular_target": "T1, HDAC7 (Homo sapiens, UniProt Q8WUI4)", "T1 sequence (Q8WUI4 1-952)": "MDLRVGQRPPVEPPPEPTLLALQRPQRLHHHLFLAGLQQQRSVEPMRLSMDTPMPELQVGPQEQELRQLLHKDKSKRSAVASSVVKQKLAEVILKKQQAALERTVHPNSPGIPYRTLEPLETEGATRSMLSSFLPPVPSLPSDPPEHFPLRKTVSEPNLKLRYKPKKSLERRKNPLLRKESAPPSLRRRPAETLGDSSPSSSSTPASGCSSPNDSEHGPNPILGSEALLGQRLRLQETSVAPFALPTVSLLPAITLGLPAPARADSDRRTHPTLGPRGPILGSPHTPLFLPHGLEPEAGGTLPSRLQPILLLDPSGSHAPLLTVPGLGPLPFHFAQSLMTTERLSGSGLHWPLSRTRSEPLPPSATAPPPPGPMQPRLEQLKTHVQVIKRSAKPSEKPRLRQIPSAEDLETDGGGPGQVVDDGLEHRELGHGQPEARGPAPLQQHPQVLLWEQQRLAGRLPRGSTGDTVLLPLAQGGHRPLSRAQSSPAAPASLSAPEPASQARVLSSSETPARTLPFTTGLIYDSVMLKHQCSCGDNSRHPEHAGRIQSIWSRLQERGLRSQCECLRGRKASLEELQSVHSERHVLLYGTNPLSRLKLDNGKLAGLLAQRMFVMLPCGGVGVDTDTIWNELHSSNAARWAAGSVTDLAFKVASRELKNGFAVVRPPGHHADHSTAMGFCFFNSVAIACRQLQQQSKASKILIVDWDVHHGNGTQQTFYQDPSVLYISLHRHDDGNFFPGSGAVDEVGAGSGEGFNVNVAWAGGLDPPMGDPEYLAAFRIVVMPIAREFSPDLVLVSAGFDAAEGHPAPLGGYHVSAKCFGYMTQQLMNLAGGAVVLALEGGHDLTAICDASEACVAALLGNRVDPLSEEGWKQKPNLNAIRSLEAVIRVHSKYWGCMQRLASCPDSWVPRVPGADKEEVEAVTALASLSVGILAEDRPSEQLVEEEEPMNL", "test": "HDAC inhibitory assay", "type": "biochemical"}, "[4]": {"molecular_target": "T2, HDAC8 (Homo sapiens, UniProt Q9BY41)", "T2 sequence (Q9BY41 1-377)": "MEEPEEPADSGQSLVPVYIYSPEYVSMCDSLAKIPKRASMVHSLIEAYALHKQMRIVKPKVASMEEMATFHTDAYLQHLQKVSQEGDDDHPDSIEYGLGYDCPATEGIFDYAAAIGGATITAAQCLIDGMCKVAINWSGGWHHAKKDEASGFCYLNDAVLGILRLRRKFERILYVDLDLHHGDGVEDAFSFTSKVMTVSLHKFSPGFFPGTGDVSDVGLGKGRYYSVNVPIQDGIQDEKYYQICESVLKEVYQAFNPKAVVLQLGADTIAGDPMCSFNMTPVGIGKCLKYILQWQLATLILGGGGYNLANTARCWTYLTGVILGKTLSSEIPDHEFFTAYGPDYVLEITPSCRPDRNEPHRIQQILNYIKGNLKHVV", "test": "HDAC inhibitory assay", "type": "biochemical"}, "[5]": {"molecular_target": "T3, HDAC6 (Homo sapiens, UniProt Q9UBN7)", "T3 sequence (Q9UBN7 1-1215)": "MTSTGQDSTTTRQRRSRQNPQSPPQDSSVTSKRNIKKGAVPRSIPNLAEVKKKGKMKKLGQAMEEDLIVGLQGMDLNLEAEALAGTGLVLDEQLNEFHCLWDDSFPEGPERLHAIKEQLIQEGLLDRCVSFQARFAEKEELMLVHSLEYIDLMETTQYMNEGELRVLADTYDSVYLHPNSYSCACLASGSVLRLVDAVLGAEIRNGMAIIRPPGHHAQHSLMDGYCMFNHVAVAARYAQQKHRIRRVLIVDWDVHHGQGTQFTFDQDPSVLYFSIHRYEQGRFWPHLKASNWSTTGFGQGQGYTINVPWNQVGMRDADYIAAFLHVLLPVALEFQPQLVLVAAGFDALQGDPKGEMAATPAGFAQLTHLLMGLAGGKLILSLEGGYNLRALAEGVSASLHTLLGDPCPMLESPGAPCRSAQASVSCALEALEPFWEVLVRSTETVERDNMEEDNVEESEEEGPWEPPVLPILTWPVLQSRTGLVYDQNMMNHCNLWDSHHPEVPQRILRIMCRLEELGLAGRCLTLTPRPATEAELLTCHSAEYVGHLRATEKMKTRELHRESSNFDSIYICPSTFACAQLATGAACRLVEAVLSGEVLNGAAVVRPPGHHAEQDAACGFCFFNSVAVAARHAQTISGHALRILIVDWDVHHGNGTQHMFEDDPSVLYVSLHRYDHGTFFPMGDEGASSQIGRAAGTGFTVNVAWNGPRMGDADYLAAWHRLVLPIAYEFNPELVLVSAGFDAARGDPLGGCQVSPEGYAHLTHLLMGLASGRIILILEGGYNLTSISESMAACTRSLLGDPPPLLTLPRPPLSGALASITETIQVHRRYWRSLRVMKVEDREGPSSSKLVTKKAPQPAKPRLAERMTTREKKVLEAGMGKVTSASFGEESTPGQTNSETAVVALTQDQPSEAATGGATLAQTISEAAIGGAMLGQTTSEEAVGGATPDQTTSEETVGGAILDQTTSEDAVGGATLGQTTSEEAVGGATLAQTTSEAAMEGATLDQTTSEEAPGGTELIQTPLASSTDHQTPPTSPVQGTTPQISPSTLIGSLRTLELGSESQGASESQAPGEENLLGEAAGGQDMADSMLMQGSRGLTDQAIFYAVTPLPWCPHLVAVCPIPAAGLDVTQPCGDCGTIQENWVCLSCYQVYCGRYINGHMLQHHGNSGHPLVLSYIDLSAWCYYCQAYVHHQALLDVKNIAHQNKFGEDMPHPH", "test": "HDAC inhibitory assay", "type": "biochemical"}, "[6]": {"system": "BT-549 cells", "test": "Extracellular flux assay, ECAR", "type": "cell-based, human", "details": "2 µM, 24 hrs", "how_it_was_run": "(§1)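 Seahorse XF96: cells were seeded for 24 h, then treated for a further 24 h. One hour before the run they were changed to XF Base medium, pH 7.4, with 1 mM L-glutamine. ECAR was read three times at baseline and three times after each sequential injection of glucose (10 mM), oligomycin (1 µM) and 2-DG (50 mM). Readings were protein-normalized, baseline-subtracted and expressed as fold change versus DMSO.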"}, "[7]": {"system": "MDA231 cells", "test": "Extracellular flux assay, ECAR", "type": "cell-based, human", "details": "2 µM, 24 hrs", "how_it_was_run": "as §1"}, "[8]": {"system": "aldolase in BT-549 cells", "test": "Aldolase activity assay", "type": "cell-based, human", "details": "24 hr treatment", "how_it_was_run": "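Cells (1×10^6 for MDA231) were exposed to test compound for 24 h. Aldolase or GAPDH activity was then measured with a commercial kit following the maker's protocol. Values were normalized to protein concentration and expressed as fold change relative to DMSO.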"}, "[9]": {"system": "glucose transporter 1, hexokinase II", "details": "cited from earlier work"}}}
{"smiles": "CN(C)CC[C@H](CSc1ccccc1)Nc1ccc(S(=O)(=O)NC(=O)c2ccc(N3CCN(Cc4ccccc4-c4ccc(Cl)cc4)CC3)cc2)cc1[N+](=O)[O-]", "note": "[ABT-737]", "values": [{"measurement": "response to apoptosis-inducing agents", "setting": "[1]", "result": "broadly resistant"}]}
{"smiles": "O=C(CCCCCCC(=O)Nc1ccccc1)NO", "note": "[SAHA, suberoylanilide hydroxamic acid]", "values": [{"measurement": "inhibition of HDAC activity", "setting": "[2]", "result": "inhibits the activity"}, {"measurement": "inhibition of HDAC activity", "setting": "[3]", "result": "inhibits the activity"}, {"measurement": "inhibition of HDAC activity", "setting": "[4]", "result": "inhibits the activity"}, {"measurement": "inhibition of HDAC activity", "setting": "[5]", "result": "inhibits the activity"}]}
{"smiles": "O=C(CCCCCCNC(=O)c1cnc(N(c2ccccc2)c2ccccc2Cl)nc1)NO", "note": "[ACY-241]", "values": [{"measurement": "glycolysis and glycolytic capacity (ECAR)", "setting": "[6]; 1 µM", "result": "confirmed all the above results"}]}
{"smiles": "O=C(CCCCCCC(=O)Nc1ccc([C@H]2O[C@@H](CSc3nc(-c4ccccc4)c(-c4ccccc4)o3)C[C@@H](c3ccc(CO)cc3)O2)cc1)NO", "note": "[tubacin]", "values": [{"measurement": "extracellular acidification rate (ECAR)", "setting": "[7]", "result": "reduction"}, {"measurement": "glycolysis and glycolytic capacity (ECAR)", "setting": "[6]", "result": "confirmed all the above results"}]}
{"smiles": "COc1cc([C@@H]2c3cc4c(cc3[C@@H](O[C@@H]3O[C@@H]5CO[C@@H](C)O[C@H]5[C@H](O)[C@H]3O)[C@H]3COC(=O)[C@H]23)OCO4)cc(OC)c1O", "note": "[etoposide]", "values": [{"measurement": "response to apoptosis-inducing agents", "setting": "[1]", "result": "broadly resistant"}]}
{"smiles": "O=C(CCCCCCNC(=O)c1cnc(N(c2ccccc2)c2ccccc2)nc1)NO", "note": "[ACY-1215]", "values": [{"measurement": "aldolase enzymatic activity", "setting": "[8]", "result": "reduced aldolase activity"}]}
{"smiles": "CCCC(CCC)C(=O)O", "note": "[valproate]", "values": [{"measurement": "glucose transporter 1", "setting": "[9]", "result": "reduction in the glucose transporter 1"}, {"measurement": "hexokinase II activity", "setting": "[9]", "result": "reduction in hexokinase II activity"}]}
